Test results published in ChEMBL document CHEMBL1649231, “In vitro activities of panduratin A against clinical Staphylococcus strains” (2009).
In brackets after ≈: the same amount, converted by molar mass.

Key:
Type in all cases: functional
Staphylococcus aureus [1] = assay: Antimicrobial activity against methicillin-resistant Staphylococcus aureus after 24 hrs by broth microdilution method
How it was run: (§1)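 Clinical isolates came from blood, body fluids, genital secretions, pus or sputum, identified conventionally or by Vitek. MICs were run by CLSI M7-A6 broth microdilution in Mueller-Hinton broth with 5 × 10^5 CFU/ml inoculum. Agents were twofold serially diluted, starting from 10% DMSO. Drug-free and uninoculated controls were included. Plates were incubated aerobically at 37°C for 24 h; MIC is the lowest concentration giving no visible growth.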

Staphylococcus aureus [2] = assay: Antimicrobial activity against methicillin-susceptible Staphylococcus aureus after 24 hrs by broth microdilution method; how it was run: as §1
Staphylococcus simulans [3] = assay: Antimicrobial activity against methicillin-resistant coagulase-negative Staphylococcus simulans assessed as susceptible isolates after 24 hrs by broth microdilution method
Staphylococcus simulans [4] = assay: Antimicrobial activity against methicillin-resistant coagulase-negative Staphylococcus simulans after 24 hrs by broth microdilution method; how it was run: as §1
[5] = system: Staphylococcus haemolyticus; assay: Bactericidal activity against methicillin-resistant coagulase-negative Staphylococcus haemolyticus after 24 hrs by plate counting method
[6] = system: Staphylococcus haemolyticus; assay: Antimicrobial activity against methicillin-resistant coagulase-negative Staphylococcus haemolyticus assessed as resistant isolates after 24 hrs by broth microdilution method
[7] = system: Staphylococcus haemolyticus; assay: Antimicrobial activity against methicillin-resistant coagulase-negative Staphylococcus haemolyticus assessed as susceptible isolates after 24 hrs by broth microdilution method
[8] = system: Staphylococcus epidermidis; assay: Bactericidal activity against methicillin-resistant coagulase-negative Staphylococcus epidermidis after 24 hrs by plate counting method
[9] = system: Staphylococcus epidermidis; assay: Antimicrobial activity against methicillin-resistant coagulase-negative Staphylococcus epidermidis assessed as resistant isolates after 24 hrs by broth microdilution method
[10] = system: Staphylococcus epidermidis; assay: Antimicrobial activity against methicillin-resistant coagulase-negative Staphylococcus epidermidis after 24 hrs by broth microdilution method; how it was run: as §1
Staphylococcus hominis [11] = assay: Bactericidal activity against methicillin-resistant coagulase-negative Staphylococcus hominis after 24 hrs by plate counting method
Staphylococcus hominis [12] = assay: Antimicrobial activity against methicillin-resistant coagulase-negative Staphylococcus hominis after 24 hrs by broth microdilution method; how it was run: as §1
Staphylococcus aureus [13] = assay: Antimicrobial activity against methicillin-resistant Staphylococcus aureus assessed as resistant isolates after 24 hrs by broth microdilution method
Staphylococcus aureus [14] = assay: Antimicrobial activity against methicillin-susceptible Staphylococcus aureus assessed as susceptible isolates after 24 hrs by broth microdilution method
Staphylococcus aureus [15] = assay: Antimicrobial activity against methicillin-resistant Staphylococcus aureus assessed as susceptible isolates after 24 hrs by broth microdilution method
Staphylococcus simulans [16] = assay: Bactericidal activity against methicillin-resistant coagulase-negative Staphylococcus simulans after 24 hrs by plate counting method
How it was run: (§2)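 Clinical staphylococcal isolates from patient body fluids, blood, genital secretions, pus or sputum; species by conventional methods or Vitek. Twofold dilutions in Mueller-Hinton broth, inoculum 5 × 10^5 CFU/ml, 37°C aerobic 24 h (CLSI M7-A6 microdilution). About 100 μl from each well without visible growth spread on MHA; 37°C 24 h. MBC = lowest concentration giving no growth on agar.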

Mammaliicoccus sciuri [17] = assay: Antimicrobial activity against methicillin-resistant coagulase-negative Staphylococcus sciuri assessed as susceptible isolates after 24 hrs by broth microdilution method
Mammaliicoccus sciuri [18] = assay: Antimicrobial activity against methicillin-resistant coagulase-negative Staphylococcus sciuri assessed as resistant isolates after 24 hrs by broth microdilution method
Mammaliicoccus sciuri [19] = assay: Bactericidal activity against methicillin-resistant coagulase-negative Staphylococcus sciuri after 24 hrs by plate counting method; how it was run: as §2
Staphylococcus hominis [20] = assay: Antimicrobial activity against methicillin-susceptible coagulase-negative Staphylococcus hominis after 24 hrs by broth microdilution method; how it was run: as §1
Staphylococcus hominis [21] = assay: Antimicrobial activity against methicillin-susceptible coagulase-negative Staphylococcus hominis assessed as susceptible isolates after 24 hrs by broth microdilution method
Staphylococcus hominis [22] = assay: Bactericidal activity against methicillin-susceptible coagulase-negative Staphylococcus hominis after 24 hrs by plate counting method; how it was run: as §2
[23] = system: Staphylococcus epidermidis; assay: Antimicrobial activity against methicillin-susceptible coagulase-negative Staphylococcus epidermidis after 24 hrs by broth microdilution method; how it was run: as §1
[24] = system: Staphylococcus epidermidis; assay: Antimicrobial activity against methicillin-susceptible coagulase-negative Staphylococcus epidermidis assessed as susceptible isolates after 24 hrs by broth microdilution method
[25] = system: Staphylococcus epidermidis; assay: Antimicrobial activity against methicillin-susceptible coagulase-negative Staphylococcus epidermidis assessed as resistant isolates after 24 hrs by broth microdilution method
[26] = system: Staphylococcus haemolyticus; assay: Antimicrobial activity against methicillin-susceptible coagulase-negative Staphylococcus haemolyticus after 24 hrs by broth microdilution method; how it was run: as §1
[27] = system: Staphylococcus haemolyticus; assay: Antimicrobial activity against methicillin-susceptible coagulase-negative Staphylococcus haemolyticus assessed as susceptible isolates after 24 hrs by broth microdilution method
[28] = system: Staphylococcus haemolyticus; assay: Bactericidal activity against methicillin-susceptible coagulase-negative Staphylococcus haemolyticus after 24 hrs by plate counting method; how it was run: as §2
Staphylococcus simulans [29] = assay: Antimicrobial activity against methicillin-susceptible coagulase-negative Staphylococcus simulans assessed as susceptible isolates after 24 hrs by broth microdilution method
How it was run: (§3)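 Clinical isolates from blood, body fluids, pus, sputum or genital secretions, identified conventionally or by Vitek, were tested alongside ATCC 29213 and ATCC 12228 controls. CLSI M7-A6 broth microdilution in Mueller-Hinton broth used twofold dilutions from a 10% DMSO solution and 5 × 10^5 CFU/ml inoculum. Drug-free and uninoculated wells served as controls; incubation was aerobic at 37°C for 24 h. MIC was the lowest concentration with no visible growth.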

Staphylococcus simulans [30] = assay: Antimicrobial activity against methicillin-susceptible coagulase-negative Staphylococcus simulans assessed as resistant isolates after 24 hrs by broth microdilution method
Staphylococcus simulans [31] = assay: Bactericidal activity against methicillin-susceptible coagulase-negative Staphylococcus simulans after 24 hrs by plate counting method; how it was run: as §2
Mammaliicoccus sciuri [32] = assay: Antimicrobial activity against methicillin-susceptible coagulase-negative Staphylococcus sciuri assessed as susceptible isolates after 24 hrs by broth microdilution method; how it was run: as §3
Staphylococcus aureus [33] = assay: Antimicrobial activity against methicillin-susceptible Staphylococcus aureus assessed as intermediate resistant isolates after 24 hrs by broth microdilution method
[34] = system: Staphylococcus epidermidis; assay: Antimicrobial activity against methicillin-resistant coagulase-negative Staphylococcus epidermidis assessed as intermediate resistant isolates after 24 hrs by broth microdilution method
[35] = system: Staphylococcus haemolyticus; assay: Antimicrobial activity against methicillin-resistant coagulase-negative Staphylococcus haemolyticus assessed as intermediate resistant isolates after 24 hrs by broth microdilution method
Staphylococcus hominis [36] = assay: Antimicrobial activity against methicillin-susceptible coagulase-negative Staphylococcus hominis assessed as intermediate resistant isolates after 24 hrs by broth microdilution method; settings: pooled result: one value given for 5 cell lines, strains, targets or settings
[37] = Staphylococcus haemolyticus, 24 h

GENTAMICIN
MIC50 (Staphylococcus aureus [1]): 32 µg/mL
MIC90 (Staphylococcus aureus [1]): 64 µg/mL
MIC50 (Staphylococcus aureus [2]): 4 µg/mL
MIC90 (Staphylococcus aureus [2]): 64 µg/mL
Activity (Staphylococcus simulans [3]): 7%
MIC50 (Staphylococcus simulans [4]): 8 µg/mL
MIC90 (Staphylococcus simulans [4]): 64 µg/mL
MBC [5]: 0.25 µg/mL
MBC50 [5]: 8 µg/mL
MBC90 [5]: 128 µg/mL
Activity [6]: 48%
Activity [7]: 45%
MBC [8]: 0.25 µg/mL
MBC50 [8]: 8 µg/mL
MBC90 [8]: 128 µg/mL
Activity [9]: 48%
MIC50 [10]: 8 µg/mL
MIC90 [10]: 64 µg/mL
MBC (Staphylococcus hominis [11]): 0.25 µg/mL
MBC50 (Staphylococcus hominis [11]): 8 µg/mL
MBC90 (Staphylococcus hominis [11]): 128 µg/mL
MIC50 (Staphylococcus hominis [12]): 8 µg/mL
MIC90 (Staphylococcus hominis [12]): 64 µg/mL
Activity (Staphylococcus aureus [13]): 63%
Activity (Staphylococcus aureus [14]): 52%
Activity (Staphylococcus aureus [15]): 15%
MBC (Staphylococcus simulans [16]): 0.25 µg/mL
MBC50 (Staphylococcus simulans [16]): 8 µg/mL
MBC90 (Staphylococcus simulans [16]): 128 µg/mL
Activity (Mammaliicoccus sciuri [17]): 7%
Activity (Mammaliicoccus sciuri [18]): 48%
MBC (Mammaliicoccus sciuri [19]): 0.25 µg/mL
MBC50 (Mammaliicoccus sciuri [19]): 8 µg/mL
MBC90 (Mammaliicoccus sciuri [19]): 128 µg/mL
MIC50 (Staphylococcus hominis [20]): 0.125 µg/mL
MIC90 (Staphylococcus hominis [20]): 32 µg/mL
Activity (Staphylococcus hominis [21]): 73%
MBC (Staphylococcus hominis [22]): 0.25 µg/mL
MBC50 (Staphylococcus hominis [22]): 1 µg/mL
MBC90 (Staphylococcus hominis [22]): 64 µg/mL
MIC50 [23]: 0.125 µg/mL
MIC90 [23]: 32 µg/mL
Activity [24]: 73%
Activity [25]: 27%
MIC50 [26]: 0.125 µg/mL
MIC90 [26]: 32 µg/mL
Activity [27]: 73%
MBC [28]: 0.25 µg/mL
MBC50 [28]: 1 µg/mL
MBC90 [28]: 64 µg/mL
Activity (Staphylococcus simulans [29]): 73%
Activity (Staphylococcus simulans [30]): 27%
MBC (Staphylococcus simulans [31]): 0.25 µg/mL
MBC50 (Staphylococcus simulans [31]): 1 µg/mL
MBC90 (Staphylococcus simulans [31]): 64 µg/mL
Activity (Mammaliicoccus sciuri [32]): 73%
Activity (Staphylococcus aureus [33]): 0%
Activity [34]: 7%
Activity [35]: 7%
Activity (Staphylococcus hominis [36]): 0%

CC[C@H]1OC(=O)[C@H](C)[C@@H](O[C@H]2C[C@@](C)(OC)[C@@H](O)[C@H](C)O2)[C@H](C)[C@@H](O[C@@H]2O[C@H](C)C[C@H](N(C)C)[C@H]2O)[C@](C)(O)C[C@@H](C)C(=O)[C@H](C)[C@@H](O)[C@]1(C)O [ERYTHROMYCIN]
MIC50 (Staphylococcus aureus [1]): 32 µg/mL (≈ 43.6 µM)
MIC90 (Staphylococcus aureus [1]): 64 µg/mL (≈ 87.2 µM)
MIC (Staphylococcus aureus [2]): 0.5 µg/mL (≈ 0.681 µM)
MIC50 (Staphylococcus aureus [2]): 0.5 µg/mL (≈ 0.681 µM)
MIC90 (Staphylococcus aureus [2]): 32 µg/mL (≈ 43.6 µM)
Activity (Staphylococcus simulans [3]): 15%
MIC50 (Staphylococcus simulans [4]): 16 µg/mL (≈ 21.8 µM)
MIC90 (Staphylococcus simulans [4]): 32 µg/mL (≈ 43.6 µM)
MBC50 [5]: 32 µg/mL (≈ 43.6 µM)
MBC [5, 37]: 1 µg/mL (≈ 1.36 µM)
Activity [6]: 74%
Activity [7]: 11%
MBC50 [8]: 32 µg/mL (≈ 43.6 µM)
MBC ([8]; Staphylococcus epidermidis, 24 h): 1 µg/mL (≈ 1.36 µM)
Activity [9]: 74%
MIC50 [10]: 16 µg/mL (≈ 21.8 µM)
MIC90 [10]: 32 µg/mL (≈ 43.6 µM)
MBC50 (Staphylococcus hominis [11]): 32 µg/mL (≈ 43.6 µM)
MBC (Staphylococcus hominis [11]; Staphylococcus hominis, 24 h): 1 µg/mL (≈ 1.36 µM)
MIC50 (Staphylococcus hominis [12]): 16 µg/mL (≈ 21.8 µM)
MIC90 (Staphylococcus hominis [12]): 32 µg/mL (≈ 43.6 µM)
Activity (Staphylococcus aureus [13]): 100%
Activity (Staphylococcus aureus [14]): 56%
Activity (Staphylococcus aureus [15]): 0%
MBC50 (Staphylococcus simulans [16]): 32 µg/mL (≈ 43.6 µM)
MBC (Staphylococcus simulans [16]; Staphylococcus simulans, 24 h): 1 µg/mL (≈ 1.36 µM)
Activity (Mammaliicoccus sciuri [17]): 15%
Activity (Mammaliicoccus sciuri [18]): 74%
MBC50 (Mammaliicoccus sciuri [19]): 32 µg/mL (≈ 43.6 µM)
MBC (Mammaliicoccus sciuri [19]; Mammaliicoccus sciuri, 24 h): 1 µg/mL (≈ 1.36 µM)
MIC (Staphylococcus hominis [20]): 0.5 µg/mL (≈ 0.681 µM)
MIC50 (Staphylococcus hominis [20]): 0.5 µg/mL (≈ 0.681 µM)
MIC90 (Staphylococcus hominis [20]): 16 µg/mL (≈ 21.8 µM)
Activity (Staphylococcus hominis [21]): 50%
MBC50 (Staphylococcus hominis [22]): 2 µg/mL (≈ 2.73 µM)
MBC (Staphylococcus hominis [22]; Staphylococcus hominis, 24 h): 1 µg/mL (≈ 1.36 µM)
MIC [23]: 0.5 µg/mL (≈ 0.681 µM)
MIC50 [23]: 0.5 µg/mL (≈ 0.681 µM)
MIC90 [23]: 16 µg/mL (≈ 21.8 µM)
Activity [24]: 50%
Activity [25]: 27%
MIC [26]: 0.5 µg/mL (≈ 0.681 µM)
MIC50 [26]: 0.5 µg/mL (≈ 0.681 µM)
MIC90 [26]: 16 µg/mL (≈ 21.8 µM)
Activity [27]: 50%
MBC50 [28]: 2 µg/mL (≈ 2.73 µM)
MBC [28, 37]: 1 µg/mL (≈ 1.36 µM)
Activity (Staphylococcus simulans [29]): 50%
Activity (Staphylococcus simulans [30]): 27%
MBC50 (Staphylococcus simulans [31]): 2 µg/mL (≈ 2.73 µM)
MBC (Staphylococcus simulans [31]; Staphylococcus simulans, 24 h): 1 µg/mL (≈ 1.36 µM)
Activity (Mammaliicoccus sciuri [32]): 50%
Activity (Staphylococcus aureus [33]): 4%
Activity [34]: 15%
Activity [35]: 15%
Activity (Staphylococcus hominis [36]): 23%
